Laboratory results as given in ChEMBL document CHEMBL1123157, “Thromboxane synthetase inhibitors and antihypertensive agents. 1. N-[(1H-imidazol-1-yl)alkyl]aryl amides and N-[(1H-1,2,4-triazol-1-yl)alkyl]aryl amides” (J Med Chem, 1986).
The source made the active and inactive calls.

Legend:
[1] = biological target: T1, Thromboxane-A synthase (Rattus norvegicus) (UniProt P49430); test: Inhibitory activity for thromboxane synthetase determined by TXB2 levels in platelets from spontaneously hypertensive rats.; design: concentration or dose not given beside the values; settings: concentration not given here
T1 sequence (whole entry): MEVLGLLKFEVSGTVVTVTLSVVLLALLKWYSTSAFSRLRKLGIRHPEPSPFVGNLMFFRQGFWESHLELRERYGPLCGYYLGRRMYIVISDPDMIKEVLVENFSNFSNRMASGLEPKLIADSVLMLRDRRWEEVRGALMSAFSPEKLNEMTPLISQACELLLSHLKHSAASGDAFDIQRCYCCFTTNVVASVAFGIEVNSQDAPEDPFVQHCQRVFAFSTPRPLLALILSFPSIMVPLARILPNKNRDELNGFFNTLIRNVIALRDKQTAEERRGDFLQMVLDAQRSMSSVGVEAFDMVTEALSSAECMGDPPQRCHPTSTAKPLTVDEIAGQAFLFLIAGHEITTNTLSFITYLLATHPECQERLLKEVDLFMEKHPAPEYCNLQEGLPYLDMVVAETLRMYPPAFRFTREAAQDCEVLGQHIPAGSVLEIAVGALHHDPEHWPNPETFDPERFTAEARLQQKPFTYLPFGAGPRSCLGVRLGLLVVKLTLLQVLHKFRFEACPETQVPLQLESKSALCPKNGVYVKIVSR
Procedure, shortened: (§1)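 Washed SHR platelets in oxygenated Krebs phosphate buffer, pH 7.4, 4.5-6.0 × 10^4/μL, incubated with vehicle or drug for 10 min at 37 °C. Stopped with ice and citric acid. Supernatant TXB2 measured by RIA; TXB2 in boiled controls subtracted; % inhibition calculated. IC50 read graphically from % inhibition vs log concentration; single-point screen at 10^-4 M.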

Rattus norvegicus [2] = test: Antihypertensive activity in spontaneously hypertensive rats tested at 100 mg/kg po/day for 2 days; type: functional, organism-based; design: dose 100 mg/kg
Procedure, shortened: (§2)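 Male 16-week-old Okamoto SHR (mean arterial pressure about 170 mmHg), 1-3 rats per compound. Given by gavage in 2% preboiled starch (50 mg/mL), 100 mg/kg or less, with 0.9% NaCl load (25 mL/kg). Second dose without saline 24 h later. Mean arterial pressure measured 28 h after first dose. Active if ≤116 mmHg in one rat or mean ≤122 mmHg in two.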

Thromboxane-A synthase [3] = biological target: T2, Thromboxane-A synthase (Rattus norvegicus, UniProt P49430); test: Compound was tested for inhibitory activity against thromboxane synthetase
T2 sequence (P49430 whole entry): T1 sequence (whole entry)
Procedure, shortened: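 Washed SHR platelets in oxygenated Krebs phosphate buffer, pH 7.4, 4.5-6.0 × 10^4/μL, incubated with vehicle or drug for 10 min at 37 °C. Stopped with ice and citric acid. Supernatant TXB2 measured by RIA; TXB2 in boiled controls subtracted; % inhibition calculated.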

Rattus norvegicus [4] = test: Antihypertensive activity in spontaneously hypertensive rats at 100 mg/kg po/day for 2 days; type: functional, organism-based; design: dose 100 mg/kg; procedure, shortened: as §2
Thromboxane-A synthase [5] = biological target: T2, Thromboxane-A synthase; test: compound was tested for inhibitory activity against thromboxane synthetase,; procedure, shortened: as §1

| Structure (SMILES) | inhibition [1] | Activity (Rattus norvegicus [2]) | IC50 (Thromboxane-A synthase [3]) | Activity (Rattus norvegicus [4]) | IC50 (Thromboxane-A synthase [5]) |
| --- | --- | --- | --- | --- | --- |
| CSc1ccc(C(=O)NCCCn2ccnc2)cc1 | 100% | inactive | 0.5 µM | – | – |
| Cc1nccn1CCCNC(=O)c1ccc(Cl)cc1 | 0% | – | – | Active | – |
| Cc1cn(CCCNC(=O)c2ccc(C(F)(F)F)cc2)cn1 | 92% | – | – | Active | – |
| O=C(NCCCn1ccnc1)c1cccc(Br)c1 | 91% | – | – | Active | – |
| O=C(NCCCn1ccnc1)c1ccc(C(F)(F)F)cc1 | 93% | – | – | Active | – |
| O=C(NCCCCn1ccnc1)c1ccc(Br)cc1 | 87% | – | – | Active | – |
| CN(C)c1ccc(C(=O)NCCCn2cncn2)cc1 | 64% | – | – | Active | – |
| O=C(NCCCn1ccnc1)c1cccc(C(F)(F)F)c1 | 100% | – | 4 µM | Active | – |
| Cc1ccc(CC(=O)NCCCn2ccnc2)cc1 | 58% | – | – | Active | – |
| O=C(NCCCCCn1ccnc1)c1ccc(Cl)cc1 | 100% | inactive | – | – | 5 µM |
| O=C(NCCCCn1ccnc1)c1ccc(Cl)cc1 | 95% | inactive | 5 µM | – | – |
| C=CCNc1ccc(Cl)cc1C(=O)NCCCn1ccnc1 | 95% | – | – | Active | – |
| Nc1ccc(Cl)cc1C(=O)NCCCn1ccnc1 | 96% | – | – | Active | – |
| O=C(NCCCn1ccnc1)c1ccc(I)cc1 | 97% | inactive | 0.55 µM | – | – |
| O=C(NCCCn1ccnc1)c1ccc(Br)cc1 | 85% | – | – | Active | – |
| Cc1nccn1CCCNC(=O)c1ccc(C(F)(F)F)cc1 | 36% | – | – | Active | – |
| O=C(NCCCn1ccnc1)c1cccc(Cl)c1 | 75% | – | – | Active | – |
| O=C(NCCCCCCCCn1ccnc1)c1ccc(Cl)cc1 | 100% | – | 0.1 µM | Active | – |

| Structure (SMILES) | inhibition [1] | Activity (Rattus norvegicus [2]) | IC50 (Thromboxane-A synthase [3]) | Activity (Rattus norvegicus [4]) | IC50 (Thromboxane-A synthase [5]) |
| --- | --- | --- | --- | --- | --- |
| O=C(NCCCn1cnc(-c2ccccc2)c1)c1ccc(Cl)cc1 | 69% | – | – | Active | – |
| Cc1cn(CCCNC(=O)c2cccc(Cl)c2)cn1 | 84% | – | – | Active | – |
| O=C(NCCCCCCn1ccnc1)c1ccc(Cl)cc1 | 100% | inactive | 0.8 µM | – | – |
| O=C(NCCCn1ccnc1)c1ccc(Cl)cc1 | 95% | – | – | Active | – |
| O=C(NCCCCCn1ccnc1)c1ccc(C(F)(F)F)cc1 | 100% | inactive | 0.7 µM | – | – |
| O=C(/C=C/c1ccc(Cl)cc1)NCCCn1ccnc1 | 98% | – | – | Active | – |
| Cc1cn(CCCNC(=O)c2ccc(Cl)c(Cl)c2)cn1 | 90% | – | – | Active | – |
| Nc1ccccc1C(=O)NCCCn1ccnc1 | 89% | – | – | Active | – |
| Cc1cn(CCCNC(=O)c2ccc(Br)cc2)cn1 | 80% | – | – | Active | – |
| Cc1nccn1CCCNC(=O)c1ccc(Cl)c(Cl)c1 | 82% | inactive | – | – | – |
| Cc1cn(CCCNC(=O)c2ccc(Cl)cc2)cn1 | 93% | – | – | Active | – |
| O=C(NCCCn1cncn1)c1ccccc1 | 77% | – | – | Active | – |
| CCNc1ccccc1C(=O)NCCCn1ccnc1 | 86% | inactive | – | – | – |
| O=C(Cc1cccc(Cl)c1)NCCCn1ccnc1 | 75% | – | – | Active | – |
| O=C(NCCCCn1cncn1)c1ccc(Cl)c(Cl)c1 | 82% | inactive | – | – | – |
| O=C(NCCCn1ccnc1)c1ccc(C(=O)c2ccccc2)cc1 | 100% | inactive | – | – | – |
| O=C(COc1ccc(Cl)cc1)NCCCn1ccnc1 | 85% | inactive | – | – | – |
